{"data": "Measurements of several laboratories", "TYK2": "Non-receptor tyrosine-protein kinase TYK2 (TYK2, Homo sapiens, UniProt P29597)", "TYK2 JH2": "Non-receptor tyrosine-protein kinase TYK2, JH2 (TYK2, Homo sapiens, UniProt P29597)", "TYK2 JH1": "Non-receptor tyrosine-protein kinase TYK2, JH1 (TYK2, Homo sapiens, UniProt P29597)", "note": "Compare with care: the assays were run in different laboratories."}
{"SMILES": "Oc1cccc(-c2nc(N3CCOCC3)c3oc4ncccc4c3n2)c1", "target": "TYK2", "assay": "cell-free assay", "setting": "0.5 µM", "measurement": "remaining signal", "result": "73.6%"}
{"SMILES": "COc1cc(Cl)c(C(=O)N[C@@H](CN[C@H]2CC[C@@H](N)CC2)Cc2ccc(C#N)cc2)cc1-c1ccc(CN[C@H](C)c2ccc(C)cc2)o1", "target": "TYK2", "assay": "enzyme activity, inhibitor", "setting": "1 µM", "measurement": "remaining activity", "result": "105%"}
{"SMILES": "O=C1NC(=O)c2cc(Nc3ccc(F)cc3)c(Nc3ccc(F)cc3)cc21", "target": "TYK2", "assay": "cell-free assay", "setting": "0.5 µM", "measurement": "remaining signal", "result": "80.6%"}
{"SMILES": "Cc1ccc(C(=O)NCc2ccsc2)cc1C#Cc1cn(C(C)C)c2ncnc(N)c12", "target": "TYK2", "assay": "enzyme activity, inhibitor", "setting": "1 µM", "measurement": "activity vs control", "result": "49%"}
{"SMILES": "O=C1CCc2cc(Nc3cc(OC4CCOCC4)c([N+](=O)[O-])cc3Cl)ccc2N1", "target": "TYK2 JH2", "assay": "cell-free assay, competition with immobilised ligand", "setting": "1 µM", "measurement": "remaining binding", "result": "94%"}
{"SMILES": "CN(C)c1nccc(-c2cnc3ncccn23)n1", "target": "TYK2 JH1", "assay": "cell-free assay, competition with immobilised ligand", "setting": "1 µM", "measurement": "remaining binding", "result": "83%"}
{"SMILES": "O=C(Nc1cnn(-c2csc(C(=O)NC3COC3)c2)c1)Nc1ccccc1Cl", "target": "TYK2", "assay": "enzyme activity, inhibitor", "setting": "5 µM", "measurement": "remaining activity", "result": "95.9%"}
{"SMILES": "c1ccc(N2CCN(Cc3nc4ccccc4[nH]3)CC2)nc1", "target": "TYK2 JH2", "assay": "binding, competition with immobilised ligand", "setting": "1 µM", "measurement": "remaining binding", "result": "100%"}
{"SMILES": "N#CCCc1ccc2c(c1)-c1[nH]c3ccc([N+](=O)[O-])cc3c1CC(=O)N2", "target": "TYK2", "assay": "cell-free assay", "setting": "0.5 µM", "measurement": "remaining signal", "result": "48.1%"}
{"SMILES": "F[C@@H]1CCN(c2nccc(-c3cnn4ncccc34)n2)C1", "target": "TYK2 JH1", "assay": "cell-free assay, competition with immobilised ligand", "setting": "1 µM", "measurement": "remaining binding", "result": "100%"}
{"SMILES": "CN1CC(Oc2cnc(C#N)cc2-c2ccn3nc(NC(=O)C4CC4)cc3c2)C1", "target": "TYK2", "assay": "enzyme activity, inhibitor", "setting": "1 µM", "measurement": "inhibition", "result": "-10%"}
{"SMILES": "CCC(=N\\O)/C(C)=C/c1ccc(F)cc1", "target": "TYK2 JH2", "assay": "cell-free assay, competition with immobilised ligand", "setting": "1 µM", "measurement": "remaining binding", "result": "73%"}
{"SMILES": "CN(c1nccc(-c2cnn3ncccc23)n1)C1CC1", "target": "TYK2 JH1", "assay": "cell-free assay", "setting": "1 µM", "measurement": "remaining signal", "result": "100%"}
{"SMILES": "COCCOc1nc(-c2ccc(Cl)nc2)nc2c1CN(C(=O)c1ncn3ccccc13)CC2", "target": "TYK2 JH1", "assay": "cell-free assay, competition with immobilised ligand", "setting": "0.1 µM", "measurement": "remaining binding", "result": "100%"}
{"SMILES": "CC1CCCN1c1nccc(-c2cnn3ncccc23)n1 (stereo not shown)", "target": "TYK2", "assay": "binding", "setting": "1 µM", "measurement": "remaining binding", "result": "87%"}
{"SMILES": "CCC(=O)N[C@@H]1CC[C@H](C(=O)N(C)c2ccc(-c3nc4ccccc4o3)cc2)C1", "target": "TYK2 JH2", "assay": "cell-free assay, competition with immobilised ligand", "setting": "1 µM", "measurement": "remaining binding", "result": "100%"}
{"SMILES": "Cc1cc(NC(=O)c2cccc3cc(-c4cccc5[nH]nc(N)c45)ccc23)ccc1F", "target": "TYK2", "assay": "enzyme activity, inhibitor", "setting": "0.1 µM", "measurement": "activity vs control", "result": "94%"}
{"SMILES": "O=c1nc(-c2ccccn2)sc2ccccc12", "target": "TYK2 JH2", "assay": "binding, competition with immobilised ligand", "setting": "1 µM", "measurement": "remaining binding", "result": "98%"}
{"SMILES": "Cc1cnc(NC2CCOCC2)nc1-n1cnc(C(=O)NC(CN)c2cc(F)cc(Cl)c2)c1 (stereo not shown)", "target": "TYK2", "assay": "enzyme activity, inhibitor, radiometric", "setting": "1 µM", "measurement": "remaining activity", "result": "96%"}
